Reference: ChEMBL document CHEMBL3872252, “New bithiazolyl hydrazones: Novel synthesis, characterization and antitubercular evaluation” (Bioorg Med Chem Lett, 2017)
Converted amounts (≈) assume the structure as drawn.

Experiments:
[1] = Selectivity index, ratio of GI50 for human THP1 cells to MIC90 for Mycobacterium tuberculosis H37Ra ATCC 25177 active stage; type: toxicity, cell-based, THP-1; details: read-out: Selectivity Index
Summary of the method: (§1)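 Cytotoxicity was measured on human MCF-7, HCT116 and THP-1 cells by MTT assay, with paclitaxel as reference. GI50 is the concentration inhibiting 50% of cell growth. The selectivity index is GI50 for the given cell line divided by MIC90 for the given mycobacterial strain and stage.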

[2] = Selectivity index, ratio of GI50 for human MCF7 cells to MIC90 for Mycobacterium tuberculosis H37Ra ATCC 25177 dormant stage; type: toxicity, cell-based; details: read-out: Selectivity Index
Summary of the method: (§2)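 Cytotoxicity was measured on human MCF-7, HCT116 and THP-1 cells by MTT assay, with paclitaxel as reference. The selectivity index is GI50 for the given cell line divided by MIC90 for the given mycobacterial strain and stage.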

[3] = test system: Pseudomonas aeruginosa; assay: Growth inhibition of Pseudomonas aeruginosa at 10 ug/ml; type: functional; details: read-out: GI
[4] = test system: Escherichia coli; assay: Growth inhibition of Escherichia coli at 3 ug/ml; type: functional; details: read-out: GI
Summary of the method: (§3)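 Screened against Gram-negative E. coli and P. aeruginosa and Gram-positive S. aureus and B. subtilis. Compound was tested at 3 µg/ml, and the read-out is percent growth inhibition.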

[5] = Antitubercular activity against Mycobacterium tuberculosis H37Ra ATCC 25177 active stage measured on day 8 by XTT reduction menadione based two-fold dilution assay; type: functional; details: ATCC 25177, 192 h
Summary of the method: (§4)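 M. tuberculosis H37Ra ATCC 25177 was exposed to 0.7–100 μg/mL in two-fold steps (0.7, 1.5, 3.1 … 100). Active stage was read after 8 days and dormant stage after 12 days of incubation. Inhibition was read by XTT reduction menadione assay (XRMA), absorbance 470 nm. MIC90 is the concentration giving ≥90% inhibition (µg/mL).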

[6] = test system: Bacillus subtilis; assay: Growth inhibition of Bacillus subtilis at 30 ug/ml; type: functional; details: read-out: GI
[7] = Selectivity index, ratio of GI50 for human HCT116 cells to MIC90 for Mycobacterium bovis BCG ATCC 35743 dormant stage; type: toxicity, cell-based, HCT-116; details: read-out: Selectivity Index; summary of the method: as §2
[8] = Antitubercular activity against Mycobacterium tuberculosis H37Ra ATCC 25177 active stage infected in human THP1 cells measured on day 8 by nitrate reductase assay; type: functional, THP-1; details: ATCC 25177, 192 h
[9] = test system: Pseudomonas aeruginosa; assay: Growth inhibition of Pseudomonas aeruginosa at 3 ug/ml; type: functional; details: read-out: GI; summary of the method: as §3
[10] = Antitubercular activity against Mycobacterium bovis BCG ATCC 35743 dormant stage measured on day 12 by nitrate reductase based two-fold dilution assay; type: functional, Mycobacterium bovis BCG str. ATCC 35743; details: Mycobacterium tuberculosis variant bovis BCG, ATCC 35743, 288 h
[11] = Selectivity index, ratio of GI50 for human HCT116 cells to MIC90 for Mycobacterium tuberculosis H37Ra ATCC 25177 active stage; type: toxicity, cell-based, HCT-116; details: read-out: Selectivity Index; summary of the method: as §1
[12] = Antitubercular activity against Mycobacterium tuberculosis H37Ra ATCC 25177 dormant stage measured on day 12 by XTT reduction menadione based two-fold dilution assay; type: functional; details: ATCC 25177, 288 h; summary of the method: as §4
[13] = Selectivity index, ratio of GI50 for human HCT116 cells to MIC90 for Mycobacterium tuberculosis H37Ra ATCC 25177 dormant stage; type: toxicity, cell-based, HCT-116; details: read-out: Selectivity Index; summary of the method: as §2
[14] = Cytotoxicity against human THP1 cells by MTT assay; type: toxicity, cell-based, THP-1; details: for GI50: THP1 cells; for GI90: thp-1
[15] = Cytotoxicity against human HCT116 cells by MTT assay; type: toxicity, cell-based, HCT-116; details: for GI50: HCT116 cells; for GI90: hct-116
[16] = Antitubercular activity against Mycobacterium bovis BCG ATCC 35743 active stage measured on day 8 by nitrate reductase based two-fold dilution assay; type: functional, Mycobacterium bovis BCG str. ATCC 35743; details: Mycobacterium tuberculosis variant bovis BCG, ATCC 35743, 192 h
[17] = Antitubercular activity against Mycobacterium tuberculosis H37Ra ATCC 25177 dormant stage infected in human THP1 cells measured on day 12 by nitrate reductase assay; type: functional, THP-1; details: ATCC 25177, 288 h
[18] = Selectivity index, ratio of GI50 for human MCF7 cells to MIC90 for Mycobacterium tuberculosis H37Ra ATCC 25177 active stage; type: toxicity, cell-based; details: read-out: Selectivity Index; summary of the method: as §1
[19] = Selectivity index, ratio of GI50 for human MCF7 cells to MIC90 for Mycobacterium bovis BCG ATCC 35743 dormant stage; type: toxicity, cell-based; details: read-out: Selectivity Index; summary of the method: as §2
[20] = test system: Escherichia coli; assay: Growth inhibition of Escherichia coli at 30 ug/ml; type: functional; details: read-out: GI
[21] = test system: Staphylococcus aureus; assay: Growth inhibition of Staphylococcus aureus at 3 ug/ml; type: functional; details: read-out: GI; summary of the method: as §3
[22] = Cytotoxicity against human MCF7 cells by MTT assay; type: toxicity, cell-based; details: for GI50: MCF7 cells; for GI90: mcf7
[23] = Selectivity index, ratio of GI50 for human THP1 cells to MIC90 for Mycobacterium bovis BCG ATCC 35743 dormant stage; type: toxicity, cell-based, THP-1; details: read-out: Selectivity Index; summary of the method: as §2
[24] = Selectivity index, ratio of GI50 for human MCF7 cells to MIC90 for Mycobacterium bovis BCG ATCC 35743 active stage; type: toxicity, cell-based; details: read-out: Selectivity Index; summary of the method: as §1
[25] = test system: Bacillus subtilis; assay: Growth inhibition of Bacillus subtilis at 3 ug/ml; type: functional; details: read-out: GI; summary of the method: as §3
[26] = test system: Pseudomonas aeruginosa; assay: Growth inhibition of Pseudomonas aeruginosa at 30 ug/ml; type: functional; details: read-out: GI
[27] = test system: Staphylococcus aureus; assay: Growth inhibition of Staphylococcus aureus at 10 ug/ml; type: functional; details: read-out: GI
[28] = Selectivity index, ratio of GI50 for human THP1 cells to MIC90 for Mycobacterium tuberculosis H37Ra ATCC 25177 dormant stage; type: toxicity, cell-based, THP-1; details: read-out: Selectivity Index; summary of the method: as §2
[29] = test system: Staphylococcus aureus; assay: Growth inhibition of Staphylococcus aureus at 30 ug/ml; type: functional; details: read-out: GI
[30] = Selectivity index, ratio of GI50 for human HCT116 cells to MIC90 for Mycobacterium bovis BCG ATCC 35743 active stage; type: toxicity, cell-based, HCT-116; details: read-out: Selectivity Index; summary of the method: as §1
[31] = test system: Bacillus subtilis; assay: Growth inhibition of Bacillus subtilis at 10 ug/ml; type: functional; details: read-out: GI
[32] = test system: Escherichia coli; assay: Growth inhibition of Escherichia coli at 10 ug/ml; type: functional; details: read-out: GI
[33] = Selectivity index, ratio of GI50 for human THP1 cells to MIC90 for Mycobacterium bovis BCG ATCC 35743 active stage; type: toxicity, cell-based, THP-1; details: read-out: Selectivity Index; summary of the method: as §1

Structure (SMILES)	selectivity ratio [1]	selectivity ratio [2]	inhibition of growth at 10 µg/mL [3] [%]	inhibition of growth at 3 µg/mL [4] [%]	IC50 [5] [µg/mL]	MIC90 [5] [µg/mL]	inhibition of growth at 30 µg/mL [6] [%]	selectivity ratio [7]	MIC90 [8] [µg/mL]	inhibition of growth at 3 µg/mL [9] [%]	IC50 [10] [µg/mL]	MIC90 [10] [µg/mL]	selectivity ratio [11]	IC50 [12] [µg/mL]	MIC90 [12] [µg/mL]	selectivity ratio [13]	GI50 [14] [µg/mL]	GI90 [14] [µg/mL]	GI50 [15] [µg/mL]	GI90 [15] [µg/mL]	further results
C/C(=N\NC(N)=S)c1sc(-c2ccccc2)nc1C	46	13	65.1	50.9	0.12 (≈ 0.413 µM)	1.78 (≈ 6.13 µM)	76.7	14	1.94 (≈ 6.68 µM)	47.4	0.97 (≈ 3.34 µM)	3.46 (≈ 11.9 µM)	27	0.78 (≈ 2.69 µM)	2.05 (≈ 7.06 µM)	23	81.5 (≈ 281 µM)	> 100	47.3 (≈ 163 µM)	> 100	IC50 [16]: 0.94 µg/mL (≈ 3.24 µM); MIC90 [16]: 3.04 µg/mL (≈ 10.5 µM); MIC90 [17]: 3.67 µg/mL (≈ 12.6 µM); selectivity ratio [18]: 15; selectivity ratio [19]: 8; inhibition of growth at 30 µg/mL [20]: 79.6%; inhibition of growth at 3 µg/mL [21]: 47.5%; GI50 [22]: 26 µg/mL (≈ 89.5 µM); GI90 [22]: > 100 µg/mL; selectivity ratio [23]: 24; selectivity ratio [24]: 9; inhibition of growth at 3 µg/mL [25]: 43.4%; inhibition of growth at 30 µg/mL [26]: 79.4%; inhibition of growth at 10 µg/mL [27]: 64.5%; selectivity ratio [28]: 40; inhibition of growth at 30 µg/mL [29]: 78.4%; selectivity ratio [30]: 16; inhibition of growth at 10 µg/mL [31]: 61.8%; inhibition of growth at 10 µg/mL [32]: 66.7%; selectivity ratio [33]: 27
C/C(=N\Nc1nc(-c2ccc(F)cc2)cs1)c1sc(C)nc1C	4	2	76.8	64	2.67 (≈ 7.71 µM)	25.3 (≈ 72.9 µM)	82.2	10	57 (≈ 165 µM)	62	6.04 (≈ 17.4 µM)	10.4 (≈ 30.1 µM)	4	2.04 (≈ 5.89 µM)	53.8 (≈ 155 µM)	2	> 100	> 100	> 100	> 100	IC50 [16]: 6 µg/mL (≈ 17.3 µM); MIC90 [16]: 9.29 µg/mL (≈ 26.8 µM); MIC90 [17]: 44.3 µg/mL (≈ 128 µM); selectivity ratio [18]: 4; selectivity ratio [19]: 10; inhibition of growth at 30 µg/mL [20]: 84.3%; inhibition of growth at 3 µg/mL [21]: 61.6%; GI50 [22]: > 100 µg/mL; GI90 [22]: > 100 µg/mL; selectivity ratio [23]: 10; selectivity ratio [24]: 11; inhibition of growth at 3 µg/mL [25]: 58.6%; inhibition of growth at 30 µg/mL [26]: 81.7%; inhibition of growth at 10 µg/mL [27]: 75.9%; selectivity ratio [28]: 2; inhibition of growth at 30 µg/mL [29]: 83.5%; selectivity ratio [30]: 11; inhibition of growth at 10 µg/mL [31]: 74.1%; inhibition of growth at 10 µg/mL [32]: 77.3%; selectivity ratio [33]: 11
C/C(=N\NC(N)=S)c1sc(C)nc1C	1	3	76.3	66.4	0.21 (≈ 0.92 µM)	> 100	82.9	1	> 100	64.7	5.09 (≈ 22.3 µM)	> 100	1	0.19 (≈ 0.832 µM)	30.5 (≈ 134 µM)	3	> 100	> 100	> 100	> 100	IC50 [16]: 4.42 µg/mL (≈ 19.4 µM); MIC90 [16]: > 100 µg/mL; MIC90 [17]: > 100 µg/mL; selectivity ratio [18]: 1; selectivity ratio [19]: 1; inhibition of growth at 30 µg/mL [20]: 85%; inhibition of growth at 3 µg/mL [21]: 64.2%; GI50 [22]: > 100 µg/mL; GI90 [22]: > 100 µg/mL; selectivity ratio [23]: 1; selectivity ratio [24]: 1; inhibition of growth at 3 µg/mL [25]: 61.5%; inhibition of growth at 30 µg/mL [26]: 85.4%; inhibition of growth at 10 µg/mL [27]: 75.4%; selectivity ratio [28]: 3; inhibition of growth at 30 µg/mL [29]: 84.2%; selectivity ratio [30]: 1; inhibition of growth at 10 µg/mL [31]: 73.5%; inhibition of growth at 10 µg/mL [32]: 76.8%; selectivity ratio [33]: 1
